Data published in ChEMBL document CHEMBL4043125, “Design, synthesis, and pharmacological evaluation of a novel series of hormone sensitive lipase inhibitor” (Bioorg Med Chem, 2017).
Values after ≈ are worked out from the molar mass of the structure shown. Active and inactive are the calls of the source. The calls are words filed in the database; no cut-off is given here.

Columns and labels:
Hormone-sensitive lipase [1] = target: T1, Hormone-sensitive lipase (Rattus norvegicus, UniProt P15304); test: Inhibition of HSL in rat adipocytes assessed as reduction in lipolysis by measuring glycerol concentration incubated for 30 mins by spectrophotometric analysis; format: cell-based
T1 sequence (P15304 whole entry): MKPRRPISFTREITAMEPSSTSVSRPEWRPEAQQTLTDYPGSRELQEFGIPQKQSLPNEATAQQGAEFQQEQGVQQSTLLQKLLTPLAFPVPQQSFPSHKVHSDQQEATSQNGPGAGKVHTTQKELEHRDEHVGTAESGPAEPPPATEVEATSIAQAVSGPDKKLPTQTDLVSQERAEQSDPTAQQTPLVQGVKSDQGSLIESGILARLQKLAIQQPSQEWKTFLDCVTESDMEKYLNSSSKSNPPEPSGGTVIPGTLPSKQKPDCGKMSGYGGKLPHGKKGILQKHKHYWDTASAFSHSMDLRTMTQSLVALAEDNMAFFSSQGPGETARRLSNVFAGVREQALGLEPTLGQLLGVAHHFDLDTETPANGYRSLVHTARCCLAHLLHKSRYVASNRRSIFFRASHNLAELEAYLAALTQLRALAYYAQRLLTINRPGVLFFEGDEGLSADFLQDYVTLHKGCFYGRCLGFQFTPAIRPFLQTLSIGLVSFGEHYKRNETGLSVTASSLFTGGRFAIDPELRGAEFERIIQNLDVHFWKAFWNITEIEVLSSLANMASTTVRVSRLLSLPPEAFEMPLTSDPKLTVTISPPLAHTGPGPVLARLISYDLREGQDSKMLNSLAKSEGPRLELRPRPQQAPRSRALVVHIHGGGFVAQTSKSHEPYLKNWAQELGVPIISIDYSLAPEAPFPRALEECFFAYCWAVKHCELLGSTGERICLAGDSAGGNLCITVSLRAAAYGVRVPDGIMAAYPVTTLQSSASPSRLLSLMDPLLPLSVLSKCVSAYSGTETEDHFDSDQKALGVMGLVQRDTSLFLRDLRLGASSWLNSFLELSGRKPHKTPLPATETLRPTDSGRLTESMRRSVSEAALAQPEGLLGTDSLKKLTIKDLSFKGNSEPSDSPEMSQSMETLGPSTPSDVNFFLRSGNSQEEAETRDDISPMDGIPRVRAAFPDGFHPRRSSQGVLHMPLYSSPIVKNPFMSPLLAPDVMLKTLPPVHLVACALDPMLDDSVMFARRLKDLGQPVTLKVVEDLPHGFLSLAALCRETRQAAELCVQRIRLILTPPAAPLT
Procedure, shortened: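 Rat subcutaneous white adipocytes, differentiated 7 days, washed in lipolysis buffer (pH 7.0, with glucose, HEPES, adenosine, 1% BSA). Compound dilutions in DMSO added, 30 min at 37°C, 5% CO2. Supernatant glycerol measured with a free glycerol kit at 540 nm. Triplicate; IC50 from nonlinear curve fitting.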

[2] = target: Acetylcholinesterase (Homo sapiens) (UniProt P22303); test: Inhibition of AChE (unknown origin) at 10 uM using acetylthiocholine iodide as substrate preincubated for 10 mins followed by substrate addition measured after 15 mins by spectrophotometric analysis relative to control
Sequence of Acetylcholinesterase (Homo sapiens) (P22303 whole entry): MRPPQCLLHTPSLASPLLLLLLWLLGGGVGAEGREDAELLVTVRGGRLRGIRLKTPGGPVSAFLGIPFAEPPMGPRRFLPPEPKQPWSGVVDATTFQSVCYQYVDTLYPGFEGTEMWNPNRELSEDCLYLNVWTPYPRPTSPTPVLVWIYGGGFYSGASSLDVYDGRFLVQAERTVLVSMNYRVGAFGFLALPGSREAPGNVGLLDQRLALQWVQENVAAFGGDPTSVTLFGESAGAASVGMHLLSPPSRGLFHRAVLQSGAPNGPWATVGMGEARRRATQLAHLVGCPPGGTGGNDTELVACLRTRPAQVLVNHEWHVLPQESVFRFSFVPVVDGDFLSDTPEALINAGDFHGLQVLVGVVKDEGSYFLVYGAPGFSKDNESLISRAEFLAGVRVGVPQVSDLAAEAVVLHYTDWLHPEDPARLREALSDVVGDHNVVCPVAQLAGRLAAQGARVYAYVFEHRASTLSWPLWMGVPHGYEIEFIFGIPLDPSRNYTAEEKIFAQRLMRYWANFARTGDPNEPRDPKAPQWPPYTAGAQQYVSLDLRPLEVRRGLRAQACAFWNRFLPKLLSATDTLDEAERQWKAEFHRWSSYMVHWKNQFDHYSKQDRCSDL
Procedure, shortened: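 Enzyme (100 U/mL) preincubated with inhibitor 10 min at room temperature, then mixed with 0.1 M potassium phosphate-HCl pH 8.0, acetylthiocholin iodide (final 500 μM) and DTNB; incubated 15 min at 37°C with shaking. Absorbance at 405 nm read at 0 and 15 min. Tested at 1, 10 and 100 μM.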

[3] = target: Cholinesterase (Homo sapiens) (UniProt P06276); test: Inhibition of BuChE (unknown origin) at 10 uM using S-butyrylthiocholin iodide as substrate preincubated for 10 mins followed by substrate addition measured after 15 mins by spectrophotometric analysis relative to control
Sequence of Cholinesterase (Homo sapiens) (P06276 whole entry): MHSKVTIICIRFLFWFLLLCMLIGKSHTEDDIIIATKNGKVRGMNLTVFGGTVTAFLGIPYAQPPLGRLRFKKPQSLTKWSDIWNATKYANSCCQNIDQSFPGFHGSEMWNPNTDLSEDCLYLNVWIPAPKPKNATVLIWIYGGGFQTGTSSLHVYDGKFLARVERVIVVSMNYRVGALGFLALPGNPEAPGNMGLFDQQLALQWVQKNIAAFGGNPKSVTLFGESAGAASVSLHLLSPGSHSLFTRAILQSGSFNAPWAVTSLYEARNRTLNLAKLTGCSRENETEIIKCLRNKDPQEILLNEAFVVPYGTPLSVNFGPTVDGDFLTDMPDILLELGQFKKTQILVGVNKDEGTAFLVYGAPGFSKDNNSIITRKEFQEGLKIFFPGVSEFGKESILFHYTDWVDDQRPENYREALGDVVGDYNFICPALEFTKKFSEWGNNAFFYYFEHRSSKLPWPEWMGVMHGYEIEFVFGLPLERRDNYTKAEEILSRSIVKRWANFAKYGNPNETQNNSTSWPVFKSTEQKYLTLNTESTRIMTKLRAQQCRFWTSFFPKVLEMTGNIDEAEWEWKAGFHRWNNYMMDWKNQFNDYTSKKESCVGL
Procedure, shortened: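 Enzyme (100 U/mL) preincubated with inhibitor 10 min at room temperature, then mixed with 0.1 M potassium phosphate-HCl pH 8.0, S-butyrylthiocholin iodide (final 1000 μM) and DTNB; incubated 15 min at 37°C with shaking. Absorbance at 405 nm read at 0 and 15 min. Tested at 1, 10 and 100 μM.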

[4] = 1-octanol/phosphate buffered saline distribution coefficient, log D of the compound at 200 uM at pH 7.4 after 30 mins by shake flask based HPLC/LC-MS analysis; format: physicochemical
Procedure, shortened: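 Shake-flask LogD: PBS and 1-octanol pre-saturated by shaking and standing overnight. Compound at 200 μM in either phase, equal volume of the other added, shaken 30 min at room temperature, centrifuged 2100 g 5 min. Both phases quantified by HPLC and LC-MS. LogD7.4 = log(octanol peak area/PBS peak area).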

[5] = Aqueous solubility of the compound in Japanese pharmacopoeia first fluid at pH 1.2 after 4 hrs by HPLC/UV analysis; format: physicochemical
Procedure, shortened: (§1)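 Solubility: DMSO sample solution freeze-dried. Residue stirred at 1700 rpm for 4 h in JP first fluid (pH 1.2), JP second fluid (pH 6.8) or FaSSIF. Filtered, filtrate diluted in DMSO, quantified by HPLC-UV against a per-sample calibration curve.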

[6] = Aqueous solubility of the compound in Japanese pharmacopoeia second fluid at pH 6.8 after 4 hrs by HPLC/UV analysis; format: physicochemical; procedure, shortened: as §1
[7] = Aqueous solubility of the compound in FaSSIF after 4 hrs by HPLC/UV analysis; format: physicochemical; procedure, shortened: as §1
Hormone-sensitive lipase [8] = target: T2, Hormone-sensitive lipase (Homo sapiens, UniProt Q05469); test: Inhibition of recombinant human HSL expressed in baculovirus infected sf9 insect cells using PNPB as substrate after 5 mins by spectrophotometric analysis
T2 sequence (Q05469 whole entry): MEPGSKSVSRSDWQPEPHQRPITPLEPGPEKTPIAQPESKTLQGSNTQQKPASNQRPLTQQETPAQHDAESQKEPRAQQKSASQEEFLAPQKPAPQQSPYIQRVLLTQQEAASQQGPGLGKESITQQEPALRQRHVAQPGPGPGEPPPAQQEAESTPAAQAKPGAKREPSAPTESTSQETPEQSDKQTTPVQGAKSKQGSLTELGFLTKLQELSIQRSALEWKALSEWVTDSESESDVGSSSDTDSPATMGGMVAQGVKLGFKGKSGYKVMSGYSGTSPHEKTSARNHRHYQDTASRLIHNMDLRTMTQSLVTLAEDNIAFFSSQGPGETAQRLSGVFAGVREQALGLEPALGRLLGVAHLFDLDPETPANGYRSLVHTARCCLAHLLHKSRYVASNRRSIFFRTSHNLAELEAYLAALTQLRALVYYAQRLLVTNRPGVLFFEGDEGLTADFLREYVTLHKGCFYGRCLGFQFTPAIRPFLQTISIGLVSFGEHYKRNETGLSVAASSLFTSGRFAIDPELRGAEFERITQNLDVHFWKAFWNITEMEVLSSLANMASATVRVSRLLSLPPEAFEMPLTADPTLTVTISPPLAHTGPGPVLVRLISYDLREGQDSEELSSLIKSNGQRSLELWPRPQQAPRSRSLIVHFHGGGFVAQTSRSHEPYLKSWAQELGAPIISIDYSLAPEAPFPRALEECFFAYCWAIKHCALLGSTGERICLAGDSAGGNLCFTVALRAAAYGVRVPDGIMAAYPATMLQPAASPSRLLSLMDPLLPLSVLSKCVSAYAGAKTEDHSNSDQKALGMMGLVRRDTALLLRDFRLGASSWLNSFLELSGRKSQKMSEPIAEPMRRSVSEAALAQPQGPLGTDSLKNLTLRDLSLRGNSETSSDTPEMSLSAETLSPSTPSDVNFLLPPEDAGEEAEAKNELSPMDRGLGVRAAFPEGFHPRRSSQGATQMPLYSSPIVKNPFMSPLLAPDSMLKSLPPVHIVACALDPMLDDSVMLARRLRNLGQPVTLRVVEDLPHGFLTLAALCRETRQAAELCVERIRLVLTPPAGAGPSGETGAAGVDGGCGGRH

Rattus norvegicus [9] = test: Antilipolytic activity in Wistar rat assessed as reduction in plasma glycerol AUC (0 to 7 hrs) at 10 mg/kg, po by spectrophotometric analysis; format: functional, organism-based
Procedure, shortened: (§2)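 Male Wistar rats, 8 weeks, fasted overnight. Dosed orally in 0.5% (w/v) methylcellulose, with vehicle controls (n = 4) and treated groups (n = 3). Tail-vein EDTA blood taken pre-dose and at 0.5, 1, 3, 5, 7 h. Plasma glycerol read with a free glycerol kit. Reduction in glycerol AUC0–7h versus vehicle expressed relative to a reference inhibitor group; mean ± SEM.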

[10] = Effective permeability of the compound in prisma HT buffer at 10 mM at pH 5 after 4 hrs by PAMPA; format: physicochemical; details: read-out: Peff
Procedure, shortened: (§3)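 PAMPA: filter coated with GIT-0 lipid. 10 mM DMSO stock diluted into Prisma HT buffer to give 5 µM donor solution (0.05% DMSO) at pH 5.0 or 7.4. Acceptor sink buffer used. Incubated 4 h at 25°C. Both compartments quantified by LC-MS/MS to derive the permeability coefficient.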

[11] = Effective permeability of the compound in prisma HT buffer at 10 mM at pH 7.4 after 4 hrs by PAMPA; format: physicochemical; details: read-out: Peff; procedure, shortened: as §3
[12] = Cmax in rat at 3 mg/kg, po by LC-MS/MS analysis; format: ADME, organism-based; design: dose 3 mg/kg, route oral; details: in vivo
[13] = AUC (0 to 7 hrs) in rat at 3 mg/kg, po by LC-MS/MS analysis; format: ADME, organism-based; design: time < 7 hr, dose 3 mg/kg, route oral; details: in vivo
Rattus norvegicus [14] = test: Antilipolytic activity in Wistar rat assessed as reduction in plasma glycerol AUC (0 to 7 hrs) at 1 mg/kg, po by spectrophotometric analysis relative to control; format: functional; design: scale not given: the % may be the effect or the level left; procedure, shortened: as §2

Row | SMILES | IC50 (Hormone-sensitive lipase [1]) | inhibition [2] | inhibition [3] | other results
1 | O=C(Cc1ccccc1B(O)O)N1CCC(Oc2ccc(C(F)(F)F)cn2)CC1 | 80 nM | 7% | 46% | 
2 | O=C(Nc1ccc(Cl)cc1B(O)O)c1ccc(Oc2ccc(C(F)(F)F)cc2)nc1 | 110 nM |  |  | logD at 0.5 h, 200 µM [4]: 4.3; solubility at 4 h [5]: 1.8 µg/mL (≈ 4.12 µM); solubility at 4 h [6]: 1.5 µg/mL (≈ 3.44 µM); solubility at 4 h [7]: 12 µg/mL (≈ 27.5 µM)
3 | O=C(Cc1ccccc1B(O)O)N1CCC(COc2ccc(C(F)(F)F)cn2)CC1 | 260 nM |  |  | 
4 | O=C(Nc1ccccc1B(O)O)c1ccc(Oc2ccc(C(F)(F)F)cn2)cn1 | 1100 nM |  |  | 
5 | OB(O)c1ccccc1CN1CCC(Oc2ccc(C(F)(F)F)cn2)CC1 | 1400 nM |  |  | 
6 | O=C(Nc1ccccc1B(O)O)c1ccc(Oc2ccc(C(F)(F)F)cn2)cc1 | 470 nM |  |  | logD at 0.5 h, 200 µM [4]: 3.2
7 | CN(C)C(=O)c1ccc(OC2CCN(C(=O)Cc3ccccc3B(O)O)CC2)nc1 |  |  |  | IC50 (Hormone-sensitive lipase [8]): > 5000 nM
8 | O=C(Cc1ccc(Cl)cc1B(O)O)N1CCC(Oc2ccc(C(F)(F)F)cn2)CC1 | 24 nM | 8% | 5% | 
9 | O=C(Oc1ccc(Oc2ccc(C(F)(F)F)cn2)cc1)N1CCC(O)CC1 |  |  |  | Activity (Rattus norvegicus [9]): Active
10 | O=C(CCc1ccccc1B(O)O)N1CCC(Oc2ccc(C(F)(F)F)cn2)CC1 | 1400 nM |  |  | 
11 | O=C(Cc1ccccc1B(O)O)N1CCC(Oc2ccc(C(F)(F)F)nc2)CC1 | 180 nM | 6% | 62% | 
12 | COc1ccc(CC(=O)N2CCC(Oc3ccc(C(F)(F)F)cn3)CC2)c(B(O)O)c1 | 45 nM | 9% | -4% | 
13 | O=C(C(O)c1ccccc1B(O)O)N1CCC(Oc2ccc(C(F)(F)F)cn2)CC1 (configuration not stated) | 280 nM | -4% | 4% | 
14 | O=C(Cc1ccc(F)cc1B(O)O)N1CCC(Oc2ccc(C(F)(F)F)cn2)CC1 |  | 7% | 2% | Papp at 4 h, 10000 µM [10]: > 50 ×10⁻⁶ cm/s; Papp at 4 h, 10000 µM [11]: > 50 ×10⁻⁶ cm/s; logD at 0.5 h, 200 µM [4]: 3.7; solubility at 4 h [5]: 190 µg/mL (≈ 446 µM); solubility at 4 h [6]: 84 µg/mL (≈ 197 µM); solubility at 4 h [7]: 99 µg/mL (≈ 232 µM); Cmax [12]: 650 ng/mL; AUC(0-t) at 7 h [13]: 3180 ng·h/mL; Activity (Rattus norvegicus [14]): 22%
15 | O=C(Cc1ccccc1B(O)O)N1CCC(Oc2ccc(C(F)(F)F)cc2)CC1 | 130 nM | 9% | 72% | 
